Experimental data taken from ChEMBL document CHEMBL1828596, “Synthesis of methoxy- and bromo-substituted indirubins and their activities on apoptosis induction in human neuroblastoma cells” (Bioorg Med Chem Lett, 2011).
Calls of active or inactive are those of the source. No cut-off for these calls is given here.

Key:
SK-N-SH [1] = assay: Cytotoxicity against human SK-N-SH cells assessed as cell viability after 48 hrs by MTT assay; format: functional, cell-based
How it was run: (§1)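 MTT viability assay in neuroblastoma lines (IMR-32, SK-N-SH, NB-39) and normal cells (NHDF, HUVEC). Cells were exposed to the indicated concentrations of compound or DMSO vehicle for 48 h. Survival is expressed relative to the vehicle control as mean ± SEM, n = 3.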

NB39 [2] = assay: Cytotoxicity against human NB39 cells assessed as cell viability after 48 hrs by MTT assay; format: functional, cell-based; how it was run: as §1
IMR-32 [3] = assay: Cytotoxicity against human IMR32 cells assessed as cell viability after 48 hrs by MTT assay; format: functional, cell-based; how it was run: as §1
HUVEC [4] = assay: Cytotoxicity against human HUVEC cells assessed as cell viability after 48 hrs by MTT assay; format: cell-based; how it was run: as §1
NHDF [5] = assay: Cytotoxicity against human NHDF cells assessed as cell viability after 48 hrs by MTT assay; format: cell-based; how it was run: as §1
IMR-32 [6] = assay: Cytotoxicity against human IMR32 cells assessed as cell viability up to 40 uM after 48 hrs by MTT assay; format: functional, cell-based; how it was run: as §1
SK-N-SH [7] = assay: Cytotoxicity against human SK-N-SH cells assessed as cell viability up to 40 uM after 48 hrs by MTT assay; format: functional, cell-based; how it was run: as §1
HUVEC [8] = assay: (§2) Cytotoxicity against human HUVEC cells assessed as cell viability up to 40 uM after 48 hrs by MTT assay; format: cell-based; conditions: huvec, 48 h; how it was run: as §1
NHDF [9] = assay: (§3) Cytotoxicity against human NHDF cells assessed as cell viability up to 40 uM after 48 hrs by MTT assay; format: cell-based; conditions: nhdf, 48 h; how it was run: as §1
NB39 [10] = assay: Cytotoxicity against human NB39 cells assessed as cell viability up to 40 uM after 48 hrs by MTT assay; format: functional, cell-based; how it was run: as §1
[11] = as §2; format: cell-based; conditions: HUVEC cells, read-out: Activity; how it was run: as §1
[12] = as §3; format: cell-based; conditions: NHDF cells, read-out: Activity; how it was run: as §1
IMR-32 [13] = assay: Induction of apoptosis in human IMR32 cells assessed as chromatin condensation at 1 x 10^-6 to 1 x 10^-4 M after 24 hrs using Hoechst 33342 staining by fluorescent microscopic analysis; format: functional, cell-based
How it was run: (§4)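 IMR-32 cells were exposed to compound (1 × 10⁻⁶–1 × 10⁻⁴ M) or cisplatin (1 × 10⁻⁴ M) for 24 h, then stained with Hoechst 33342. Phase-contrast and fluorescence microscopy were used to assess nuclear morphology (shrinkage, chromatin condensation, fragmented nuclei).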

IMR-32 [14] = assay: Induction of apoptosis in human IMR32 cells assessed as cellular shrinkage at 1 x 10^-6 to 1 x 10^-4 M after 24 hrs using Hoechst 33342 staining by fluorescent microscopic analysis; format: functional, cell-based; how it was run: as §4
[15] = Cytotoxicity against human HUVEC cells assessed as cell survival at 100 uM; format: cell-based; conditions: read-out: Activity; how it was run: as §1
IMR-32 [16] = assay: Induction of apoptosis in human IMR32 cells assessed as appearance of fragmented nuclei at 1 x 10^-6 to 1 x 10^-4 M after 24 hrs using Hoechst 33342 staining by fluorescent microscopic analysis; format: functional, cell-based; how it was run: as §4
[17] = Cytotoxicity against human NB39 cells assessed as cell survival at 100 uM; format: functional; conditions: read-out: Activity; how it was run: as §1
IMR-32 [18] = assay: Induction of apoptosis human IMR32 cells assessed as increase in early apoptotic cells at 100 uM after 48 hrs using annexin V-propidium iodide staining by flow cytometry; format: functional, cell-based
How it was run: (§5)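 IMR-32 cells were treated with compound at 100 μM or DMSO vehicle for 48 h; untreated cells served as the normal group. Cells were double-stained with Annexin V-Alexa Fluor 488 and propidium iodide and analysed by flow cytometry. Early apoptosis was read as Annexin+/PI− and late apoptosis as Annexin+/PI+. Groups were compared with one-way ANOVA and Bonferroni post hoc test versus vehicle.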

SK-N-SH [19] = assay: Cytotoxicity against human SK-N-SH cells assessed as cell survival at 100 uM; format: functional; conditions: read-out: Activity; how it was run: as §1
IMR-32 [20] = assay: Cytotoxicity against human IMR32 cells assessed as cell survival at 100 uM; format: functional; conditions: read-out: Activity; how it was run: as §1
[21] = Cytotoxicity against human NHDF cells assessed as cell survival at 100 uM; format: cell-based; conditions: read-out: Activity; how it was run: as §1
IMR-32 [22] = assay: Induction of apoptosis human IMR32 cells assessed as increase in late apoptotic cells at 100 uM after 48 hrs using annexin V-propidium iodide staining by flow cytometry; format: functional, cell-based; how it was run: as §5

| SMILES | Activity (SK-N-SH [1]) | Activity (NB39 [2]) | Activity (IMR-32 [3]) | Activity (HUVEC [4]) | Activity (NHDF [5]) | also measured |
| --- | --- | --- | --- | --- | --- | --- |
| O=C1C(c2c(O)[nH]c3cc(Br)ccc23)=Nc2ccccc21 | inactive | inactive | inactive | Non-toxic | Non-toxic | – |
| O=C1Nc2ccccc2/C1=C1/Nc2ccccc2C1=O [INDIRUBIN] | – | – | – | – | – | Activity (IMR-32 [6]): inactive; Activity (SK-N-SH [7]): inactive; Activity (HUVEC [8]): Non-toxic; Activity (NHDF [9]): Non-toxic; Activity (NB39 [10]): inactive |
| O=C1C(c2c(O)[nH]c3ccccc23)=Nc2cc(Br)ccc21 | inactive | inactive | inactive | Non-toxic | Non-toxic | – |
| COc1cccc2c1NC(=O)/C2=C1\Nc2ccccc2C1=O | – | – | – | – | – | Activity (IMR-32 [6]): inactive; Activity (SK-N-SH [7]): inactive; Activity (HUVEC [8]): Non-toxic; Activity (NHDF [9]): Non-toxic; Activity (NB39 [10]): inactive |
| O=C1C(c2c(O)[nH]c3c(Br)cccc23)=Nc2ccccc21 | inactive | inactive | inactive | Non-toxic | Non-toxic | – |
| Cc1ccc2c(c1)C(=O)C(c1c(O)[nH]c3ccccc13)=N2 | – | – | – | – | – | Activity (IMR-32 [6]): inactive; Activity (SK-N-SH [7]): inactive; Activity (HUVEC [8]): Non-toxic; Activity (NHDF [9]): Non-toxic; Activity (NB39 [10]): inactive |
| O=Nc1c(-c2c(O)[nH]c3ccccc23)[nH]c2ccccc12 [INDIRUBIN-3-MONOXIME] | Active | Active | Active | Non-toxic | – | – |
| COc1ccc2c(c1)/C(=C1/Nc3ccccc3/C1=N\O)C(=O)N2 | Active | Active | Active | – | – | – |
| CCc1ccc2c(c1)C(=O)/C(=C1/C(=O)Nc3ccccc31)N2 | – | – | – | – | – | Activity (IMR-32 [6]): inactive; Activity (SK-N-SH [7]): inactive; Activity (HUVEC [8]): Non-toxic; Activity (NHDF [9]): Non-toxic; Activity (NB39 [10]): inactive |
| COc1cccc2c1NC(=O)/C2=C1\Nc2ccccc2\C1=N/O | Active | Active | Active | – | – | – |
| COc1ccc2[nH]c(O)c(C3=Nc4ccccc4C3=O)c2c1 | Active | Active | Active | Toxic | Toxic | – |
| O=C1Nc2cc(Br)ccc2/C1=C1/Nc2ccccc2/C1=N\O | Active | Active | Active | – | – | – |
| COc1ccc2c(c1)N/C(=C1\C(=O)Nc3ccccc31)C2=O | Active | Active | Active | – | – | viability at 48 h [11]: 60%; viability at 48 h [12]: 82% |
| O=C1C(c2c(O)[nH]c3ccc(Br)cc23)=Nc2ccccc21 | inactive | inactive | inactive | Non-toxic | Non-toxic | – |
| COc1ccc2c(c1)C(=O)C(c1c(O)[nH]c3ccccc13)=N2 | Active | Active | Active | Non-toxic | Non-toxic | Activity (IMR-32 [13]): Active; Activity (IMR-32 [14]): Active; viability at 100 µM [15]: 40%; Activity (IMR-32 [16]): Active; viability at 100 µM [17]: 10%; Activity (IMR-32 [18]): Active; viability at 100 µM (SK-N-SH [19]): 10%; viability at 100 µM (IMR-32 [20]): 10%; viability at 100 µM [21]: 80%; Activity (IMR-32 [22]): Active |
| COc1ccc2c(c1)C(=N\O)/C(=C1/C(=O)Nc3ccccc31)N2 | inactive | inactive | inactive | Non-toxic | Non-toxic | – |
| COc1ccc2c(c1)NC(=O)/C2=C1\Nc2ccccc2\C1=N/O | Active | Active | Active | Non-toxic | Non-toxic | – |
| COc1ccc2c(c1)NC(=O)/C2=C1\Nc2ccccc2C1=O | – | – | – | – | – | Activity (IMR-32 [6]): inactive; Activity (SK-N-SH [7]): inactive; Activity (HUVEC [8]): Non-toxic; Activity (NHDF [9]): Non-toxic; Activity (NB39 [10]): inactive |
| O=C1C(c2c(O)[nH]c3ccccc23)=Nc2ccc(Br)cc21 | inactive | inactive | inactive | Non-toxic | Non-toxic | – |
